Test results reported in ChEMBL document CHEMBL5614410, “Design, Synthesis, and Evaluation of p53Y220C Acetylation Targeting Chimeras (AceTACs)” (J Med Chem, 2024).
The source made the active and inactive calls. The rule behind the calls is not given here.

Columns and labels:
NCI-H1299 [1] = assay: Antiproliferative activity against human NCI-H1299 cells expressing p53Y220C mutant assessed as reduction in cell viability incubated for 3 days by WST-8 assay; type: functional; conditions: NCI-H1299, 72 h, time 3 day
Procedure, shortened: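 NCI-H1299 p53Y220C cells were exposed to compound over a concentration range for 72 h, in some runs after 72 h of control or p300 siRNA, before the viability read-out. Values are mean ± SD of three independent experiments.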

[2] = test system: CREB-binding protein/Histone acetyltransferase p300/Cellular tumor antigen p53 (Homo sapiens), P04637+Q09472+Q92793 [Y220C]; assay: AceTAC activity at FLAG-tagged p53Y220C mutant (unknown origin ) expressed in human NCI-H1299 cells expressing p300/CBP assessed as increase in p53 acetylation at lysine 382 residue at 1 uM incubated for 24 hrs by western blot analysis; type: cell-based
Procedure, shortened: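 NCI-H1299 cells stably expressing p53Y220C, treated 24 h at 1 or 10 μM. Lysates were Western blotted for total p53 and p53 K382ac, with vinculin as loading control. Blots are representative of at least two independent experiments.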

[3] = test system: CREB-binding protein/Histone acetyltransferase p300/Cellular tumor antigen p53 (Homo sapiens), P04637+Q09472+Q92793 [Y220C]; assay: AceTAC activity at FLAG-tagged p53Y220C mutant (unknown origin) expressed in human NCI-H1299 cells expressing p300/CBP assessed as increase in p53 acetylation at lysine 382 residue at 10 uM incubated for 24 hrs by western blot analysis relative to control; type: cell-based
Procedure, shortened: (§1)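 NCI-H1299 (p53Y220C) cells were treated at 0.1–10 μM (0.1, 0.3, 1, 3 or 10 μM) for 24 h. Lysates were Western blotted for p53 and p53K382ac, with vinculin as loading control. p53K382ac was normalised to total p53Y220C and quantified from two or three independent experiments.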

[4] = test system: Cellular tumor antigen p53 (Homo sapiens), P04637 [Y220C]; assay: Stabilization of p53Y220C mutant (unknown origin) expressed in human NCI-H1299 cells assessed as increase in melting temperature incubated for 1 hr by CETSA analysis; type: cell-based
Procedure, shortened: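 CETSA: NCI-H1299 (p53Y220C) stable cells were treated with DMSO or 100 μM for 1 h, then heated from 32 to 50 °C. Soluble p53 was detected by Western blot. Results are representative of at least two independent experiments.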

[5] = test system: CREB-binding protein/Histone acetyltransferase p300/Cellular tumor antigen p53 (Homo sapiens), P04637+Q09472+Q92793 [Y220C]; assay: Induction of interaction between FLAG-tagged p53Y220C mutant (unknown origin) and p300/CBP expressed in human NCI-H1299 cells assessed as ternary complex formation at 10 uM incubated for 24 hrs by co-immunoprecipitation analysis; type: cell-based
Procedure, shortened: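 NCI-H1299 p53-null and p53Y220C cells were treated with DMSO or compound at 10 μM for 24 h. p53-FLAG pull-down was followed by Western blotting for associated p300. Representative of two independent experiments.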

[6] = test system: Cellular tumor antigen p53 (Homo sapiens), P04637 [Y220C]; assay: Stabilization of FLAG-tagged p53Y220C mutant (unknown origin) expressed in human NCI-H1299 cells assessed as downregulation of E2F1 mRNA expression at 3 uM incubated for 24 hrs by RT-qPCR analysis; type: cell-based
Procedure, shortened: (§2)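 NCI-H1299 p53Y220C cells were treated with 3 μM or DMSO for 24 h, followed by RT-qPCR of p53 target genes. Each transcript was normalized to GAPDH, then expressed relative to the DMSO control. Values are mean ± SD from three independent experiments.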

NCI-H1299 [7] = assay: Antiproliferative activity against p53-null human NCI-H1299 cells assessed as reduction in cell viability at 0.47 to 15 uM incubated for 3 days by WST-8 assay; type: functional, cell-based; conditions: dose 0.47-15 µM, time 3.0 day
Procedure, shortened: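 p53-null NCI-H1299 cells were exposed to compound across the concentration series for 72 h before the viability read-out. Data are mean ± SD from three independent experiments.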

[8] = test system: Cellular tumor antigen p53 (Homo sapiens), P04637 [Y220C]; assay: Induction of FLAG-tagged p53Y220C mutant acetylation (unknown origin) expressed in human NCI-H1299 cells assessed as increase in p53 acetylation at lysine 382 residue at 10 uM incubated for 24 hrs by western blot analysis relative to control; type: cell-based; procedure, shortened: as §1
[9] = test system: Cellular tumor antigen p53 (Homo sapiens), P04637 [Y220C]; assay: Stabilization of p53Y220C mutant (unknown origin) assessed as increase in melting temperature at 250 uM by […]
[10] = test system: Cellular tumor antigen p53 (Homo sapiens), P04637 [Y220C]; assay: Stabilization of FLAG-tagged p53Y220C mutant (unknown origin) expressed in human NCI-H1299 cells assessed as upregulation of p21 mRNA expression at 3 uM incubated for 24 hrs by RT-qPCR analysis; type: cell-based; procedure, shortened: as §2
[11] = Cytotoxicity against human PNT2 cells assessed as inhibition of cell growth at 10 uM incubated for 72 hrs by WST-8 assay; type: toxicity, cell-based
Procedure, shortened: (§3)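 U2OS (WT p53) or normal prostate PNT2 cells were treated for 72 h at the indicated concentrations. Viability is mean ± SD of technical triplicates from two biological experiments.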

[12] = test system: Cellular tumor antigen p53 (Homo sapiens), P04637 [Y220C]; assay: Induction of p53Y220C mutant acetylation in human NUGC-3 cells expressing p300/CBP assessed as increase in p53 acetylation at lysine 382 residue at 1 to 10 uM incubated for 24 hrs by western blot analysis; type: cell-based; conditions: dose 1-10 µM
Procedure, shortened: (§4)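 BxPC3 or NUGC-3 cells, which endogenously carry p53Y220C, were dosed at 1, 3 or 10 μM (or DMSO) for 24 h. Lysates were immunoblotted for p53 and p53 K382ac, with vinculin loading control. Blots are representative of two independent experiments.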

NUGC-3 = assay: Antiproliferative activity against human NUGC-3 cells harboring p53Y220C mutant assessed as inhibition of cell growth incubated for 72 hrs by WST-8 assay; type: functional
Procedure, shortened: (§5)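 BxPC3 or NUGC-3 cells were treated with DMSO or compound over a concentration range for 72 h before the viability read-out. Values are mean ± SD of technical triplicates from three biological experiments.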

BXPC-3 = assay: Antiproliferative activity against human BXPC-3 cells harboring p53Y220C mutant assessed as inhibition of cell growth incubated for 72 hrs by WST-8 assay; type: functional; procedure, shortened: as §5
U2OS = assay: Cytotoxicity against human U2OS cells harboring wild type p53 assessed as inhibition of cell growth incubated for 72 hrs by WST-8 assay; type: toxicity, cell-based; procedure, shortened: as §3
[13] = test system: Cellular tumor antigen p53 (Homo sapiens), P04637 [Y220C]; assay: Stabilization of FLAG-tagged p53Y220C mutant (unknown origin) expressed in human NCI-H1299 cells assessed as upregulation of GADD45A mRNA expression at 3 uM incubated for 24 hrs by RT-qPCR analysis; type: cell-based; procedure, shortened: as §2
[14] = Cytotoxicity against human U2OS cells harboring wild type p53 assessed as inhibition of cell growth at 10 uM incubated for 72 hrs by WST-8 assay; type: toxicity, cell-based; procedure, shortened: as §3
PNT2 = assay: Cytotoxicity against human PNT2 cells assessed as inhibition of cell growth incubated for 72 hrs by WST-8 assay; type: toxicity, cell-based; conditions: pnt2, 72 h; procedure, shortened: as §3
NCI-H1299 [15] = assay: Antiproliferative activity against human NCI-H1299 cells expressing p53Y220C mutant and transfected with p300 siRNA assessed as reduction in cell viability at 0.47 to 15 uM incubated for 3 days by WST-8 assay; type: functional, cell-based; conditions: dose 0.47-15 µM, time 3.0 day
Procedure, shortened: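 NCI-H1299 p53Y220C cells were first transfected with p300 siRNA for 72 h, then exposed to compound across the concentration series for 72 h. Viability is mean ± SD from three independent experiments.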

[16] = test system: Cellular tumor antigen p53 (Homo sapiens), P04637 [Y220C]; assay: Induction of p53Y220C mutant acetylation in human BXPC-3 cells expressing p300/CBP assessed as increase in p53 acetylation at lysine 382 residue at 1 to 10 uM incubated for 24 hrs by western blot analysis; type: cell-based; conditions: dose 1-10 µM; procedure, shortened: as §4
[17] = test system: CREB-binding protein/Histone acetyltransferase p300/Cellular tumor antigen p53 (Homo sapiens), P04637+Q09472+Q92793 [Y220C]; assay: AceTAC activity at FLAG-tagged p53Y220C mutant (unknown origin) expressed in human NCI-H1299 cells expressing p300/CBP assessed as stabilization of protein by measuring increase in aggregation temperature at 100 uM incubated for 1 hr at 32 to 50 degC by CETSA analysis; type: cell-based
Procedure, shortened: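 For CETSA, NCI-H1299 (p53Y220C) stable cells were treated with DMSO or 100 μM compound for 1 h, then heated at 32 to 50 °C. Soluble p53 was detected by Western blot. Representative of at least two independent experiments.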

[18] = target: CREB-binding protein/Histone acetyltransferase p300/Cellular tumor antigen p53 (Homo sapiens, UniProt P04637+Q09472+Q92793, Y220C); assay: AceTAC activity at FLAG-tagged p53Y220C mutant (unknown origin) expressed in human NCI-H1299 cells expressing p300/CBP assessed as increase in p53 acetylation at lysine 382 residue incubated for 24 hrs by western blot analysis; type: cell-based; procedure, shortened: as §1
[19] = test system: CREB-binding protein/Histone acetyltransferase p300/Cellular tumor antigen p53 (Homo sapiens), P04637+Q09472+Q92793 [Y220C]; assay: AceTAC activity at FLAG-tagged p53Y220C mutant (unknown origin) expressed in human NCI-H1299 cells expressing p300/CBP assessed as fold increase in p53 acetylation at lysine 382 residue at 10 uM incubated for 24 hrs by western blot analysis relative to control; type: cell-based
Procedure, shortened: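 NCI-H1299 (p53Y220C) cells were exposed to 1, 3 and 10 μM for 24 h, then Western blotted. The K382ac signal was normalized to total p53Y220C and quantified from two independent experiments (±SD), relative to DMSO.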

[20] = test system: Cellular tumor antigen p53 (Homo sapiens), P04637 [Y220C]; assay: Stabilization of p53Y220C mutant (unknown origin) assessed as increase in melting temperature by […]

SMILES	GI50 (NCI-H1299 [1]) [µM]	Activity [2]	Activity [3] [%]	other results
CCn1c2ccc(CNCCCCC(=O)NCCOc3ccc(CCc4nc5cc(-c6c(C)noc6C)ccc5n4CCN4CCOCC4)cc3F)cc2c2ccc(-c3cc(C)cs3)cc21	4	Active	202	
CCn1c2ccc(CNCCC(=O)NCCOc3ccc(CCc4nc5cc(-c6c(C)noc6C)ccc5n4CCN4CCOCC4)cc3F)cc2c2ccc(-c3cc(C)cs3)cc21	13		70	
C=C(C)C(=O)n1cc(C)c2c(-c3ccc4c(c3)CCN(C)C4)cncc21				ΔTm [4]: 8.3 °C
CCn1c2ccc(CNC)cc2c2ccc(-c3cc(C)cs3)cc21	16			Activity [5]: inactive; Activity [6]: inactive; Activity (NCI-H1299 [7]): inactive; Activity [8]: 26%; ΔTm [9]: 3.7 °C; Activity [10]: Active; inhibition at 72 h, 10 µM [11]: ~30%; Activity [12]: inactive; GI50 (NUGC-3): 10.1 µM; GI50 (BXPC-3): 14 µM; GI50 (U2OS): > 10 µM; Activity [13]: Active; inhibition at 72 h, 10 µM [14]: 30%; GI50 (PNT2): > 10 µM; Activity (NCI-H1299 [15]): Active; Activity [16]: inactive
CCn1c2ccc(CNCCOCCOCCC(=O)NCCOc3ccc(CCc4nc5cc(-c6c(C)noc6C)ccc5n4CCN4CCOCC4)cc3F)cc2c2ccc(-c3cc(C)cs3)cc21	4	Active	205	
CCn1c2ccc(CNCCOCCOCCOCCn3cc(COc4ccc(CCc5nc6cc(-c7c(C)noc7C)ccc6n5CCN5CCOCC5)cc4F)nn3)cc2c2ccc(-c3cc(C)cs3)cc21				ΔTm [17]: 4 °C; EC50 [18]: 1.87 µM; fold change (FC) [19]: 4
COc1ccc(CCc2nc3cc(-c4c(C)noc4C)ccc3n2CCN2CCOCC2)cc1F				Activity (NCI-H1299 [7]): inactive; Activity [12]: inactive; Activity (NUGC-3): inactive; Activity (BXPC-3): inactive; Activity [16]: inactive
CCn1c2ccc(CNCCOCCC(=O)NCCOc3ccc(CCc4nc5cc(-c6c(C)noc6C)ccc5n4CCN4CCOCC4)cc3F)cc2c2ccc(-c3cc(C)cs3)cc21	4	Active	186	
CCn1c2ccc(CNCCOCCOCCOCCOCCC(=O)NCCOc3ccc(CCc4nc5cc(-c6c(C)noc6C)ccc5n4CCN4CCOCC4)cc3F)cc2c2ccc(-c3cc(C)cs3)cc21	4	Active	198	
CCn1c2ccc(CNCCOCCOCCOCCOCCOCCC(=O)NCCOc3ccc(CCc4nc5cc(-c6c(C)noc6C)ccc5n4CCN4CCOCC4)cc3F)cc2c2ccc(-c3cc(C)cs3)cc21	5	Active	184	
CCn1c2ccc(CNCCCCCCC(=O)NCCOc3ccc(CCc4nc5cc(-c6c(C)noc6C)ccc5n4CCN4CCOCC4)cc3F)cc2c2ccc(-c3cc(C)cs3)cc21	4	Active	219	
CCn1c2ccccc2c2cc(CNC)ccc21				ΔTm [20]: 1 °C
CCn1c2ccc(CNCCCCCCCCC(=O)NCCOc3ccc(CCc4nc5cc(-c6c(C)noc6C)ccc5n4CCN4CCOCC4)cc3F)cc2c2ccc(-c3cc(C)cs3)cc21	5	Active	103	
CCn1c2ccc(CNCCCCCCCC(=O)NCCOc3ccc(CCc4nc5cc(-c6c(C)noc6C)ccc5n4CCN4CCOCC4)cc3F)cc2c2ccc(-c3cc(C)cs3)cc21	4	Active	196	
CCn1c2ccc(CNCCCC(=O)NCCOc3ccc(CCc4nc5cc(-c6c(C)noc6C)ccc5n4CCN4CCOCC4)cc3F)cc2c2ccc(-c3cc(C)cs3)cc21	4	Active	195	
CCn1c2ccc(CNCC(=O)NCCOc3ccc(CCc4nc5cc(-c6c(C)noc6C)ccc5n4CCN4CCOCC4)cc3F)cc2c2ccc(-c3cc(C)cs3)cc21	18		60	
CCn1c2ccc(CNCCCCCC(=O)NCCOc3ccc(CCc4nc5cc(-c6c(C)noc6C)ccc5n4CCN4CCOCC4)cc3F)cc2c2ccc(-c3cc(C)cs3)cc21	4	Active	176	
